What was measured:
Mus musculus [1] = assay: Tested for NMDLA induced seizures and protection against full generalized tonic seizures was recorded; Percentage of protection at 100 mg/kg per os.; type: functional; conditions: po
Outline: (§1)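 Compounds given 30 min before N-methyl-D,L-aspartate 345 mg/kg sc in mice. Protection against full generalized tonic seizures recorded. Chi-square with Yates correction.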

Mus musculus [2] = assay: Ability to prevent the tonic extensor component induced by 106.25 mg/kg sc of pentylenetetrazole; type: functional; conditions: route subcutaneous
Mus musculus [3] = species: Mus musculus; assay: (§2) Anticonvulsant activity against bicuculline induced seizures in mice; type: functional
Outline: (§3)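 Mice given compound 30 min before bicuculline 0.81 mg/kg iv (procedure after Heyer). Protection against clonic seizures recorded. Groups of 10 mice per dose; chi-square with Yates correction.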

Mus musculus [4] = assay: Tested for the abolition of the hand leg tonic extensor component of the seizure induced by a 0.96 mg/kg sc injection of strychnine; type: functional; conditions: route subcutaneous
Outline: (§4)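 Mice tested 30 min after compound for abolition of the tonic extensor component from strychnine 0.96 mg/kg sc. Chi-square with Yates correction; ED50 by Litchfield–Wilcoxon.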

Mus musculus [5] = assay: Yohimbine induced seizures by administrating sc and the compound which do not exhibit at least one clonic seizure within 60 min was recorded; type: functional; conditions: 1 h
Outline: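 Mice, 10 per dose, dosed 30 min before yohimbine 45 mg/kg sc. Animals with no clonic seizure within 60 min were counted as protected. ED50 by Litchfield–Wilcoxon; chi-square with Yates correction.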

Mus musculus [6] = assay: Locomotor activity in maximal electroshock seizure+ indicates increase at 100 mg/kg; type: functional
Mus musculus [7] = species: Mus musculus; assay: Anticonvulsant activity in mice using the maximal electroshock seizure test.; type: functional
Outline: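 Oral dosing of mice 30 min before maximal electroshock via corneal electrodes. Protection is abolition of the hind limb tonic extensor component.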

[8] = Central nervous system toxicity was performed by determining the median toxic dose in the rotarod test; type: organism-based; conditions: mouse, in vivo
Outline: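 Rotarod neurotoxicity in mice, oral dosing 30 min before assay. Failure to stay 3 min on a 3-cm wooden rod turning at 8 rpm counts as toxic.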

[9] = Protective index is the ratio between TD50 and ED50 values; type: functional
Outline: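 Protective index is rotarod TD50 divided by ED50. Both come from oral dosing in mice 30 min before test and are calculated by Litchfield–Wilcoxon.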

Mus musculus [10] = assay: Anticonvulsant activity was measured using the maximal electroshock seizure test in mice. protection percentage at 100 mg/kg; type: functional; conditions: for % protection at 100 mg/kg: Mus musculus
Mus musculus [11] = assay: Tested for NMDLA induced seizures and protection against full generalized tonic seizures was recorded; Percentage of protection at 150 mg/kg per os.; type: functional; conditions: for ED50: Mus musculus, po; outline: as §1
Mus musculus [12] = assay: Locomotor activity in maximal electroshock seizure. - indicates decrease at 100 mg/kg; type: functional
Mus musculus [13] = assay: Yohimbine induced seizures by administrating sc and the compound which do not exhibit at least one clonic seizure within 60 min was recorded; Percentage of protection at 150 mg/kg per os.; type: functional; conditions: route subcutaneous; for ED50: Mus musculus, sc, 1 h
Outline: (§5)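 Compound given 30 min before yohimbine 45 mg/kg sc in mice. Animals without at least one clonic seizure within 60 min count as protected. Chi-square with Yates correction.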

Mus musculus [14] = assay: Ability to prevent the tonic extensor component induced by 106.25 mg/kg sc of pentylenetetrazole; Percentage of protection at 100 mg/kg per os.; type: functional
Outline: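 Mice dosed orally 30 min before pentylenetetrazole 106.25 mg/kg sc. Protection is block of the tonic extensor component. Groups of 10 mice per dose; chi-square with Yates correction; ED50 by Litchfield–Wilcoxon.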

Mus musculus [15] = assay: Tested for the abolition of the hand leg tonic extensor component of the seizure induced by a 0.96 mg/kg sc injection of strychnine; Percentage of protection at 100 mg/kg per os.; type: functional
Outline: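 Oral dose of 100 mg/kg in mice, 10 per dose, given 30 min before strychnine 0.96 mg/kg sc. Protection means abolition of the hind leg tonic extensor component, given as percentage of animals protected. Chi-square with Yates correction.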

Mus musculus [16] = assay: Tested for NMDLA induced seizures and protection against full generalized tonic seizures was recorded; Percentage of protection at 30 mg/kg per os.; conditions: po
Mus musculus [17] = species: Mus musculus; assay: as §2; type: functional; remark: listed apart in the source
Outline: (§6)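 Mice, 10 per dose. Test drug given 30 min before bicuculline 0.81 mg/kg iv; protection against clonic seizures recorded. Line 2: single oral dose of 100 mg/kg, given as percentage of animals protected. ED50 by Litchfield–Wilcoxon; chi-square with Yates correction.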

Mus musculus [18] = species: Mus musculus; assay: Tested for NMDLA induced seizures and protection against full generalized tonic seizures was recorded; type: functional
Outline: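 NMDLA (N-methyl-D,L-aspartate) 345 mg/kg sc injected 30 min after test drug in mice, 10 per dose; protection against full generalized tonic seizures recorded. ED50 by Litchfield–Wilcoxon; chi-square with Yates correction.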

Mus musculus [19] = assay: Tested for the abolition of the hand leg tonic extensor component of the seizure induced by a 0.96 mg/kg sc injection of strychnine;Percentage of protection at 100 mg/kg per os.; type: functional; outline: as §4
Mus musculus [20] = assay: (§7) Anticonvulsant activity against bicuculline induced seizures in mice; Percentage of protection at 100 mg/kg per os.; type: functional; outline: as §3
Mus musculus [21] = assay: yohimbine induced seizures by administrating sc and the compound which do not exhibit at least one clonic seizure within 60 min was recorded; Percentage of protection at 100 mg/kg per os.; type: functional; conditions: 1 h, route subcutaneous; outline: as §5
Mus musculus [22] = assay: as §7; type: functional; outline: as §6; remark: listed apart in the source

Cc1nn2cnnc2cc1Cc1c(Cl)cccc1Cl
pct protection (Mus musculus [1]): 12.5% | ED50 (Mus musculus [2]): 70 mg/kg | ED50 (Mus musculus [3]): 125 mg/kg | ED50 (Mus musculus [4]): 39.5 mg/kg | ED50 (Mus musculus [5]): 150 mg/kg | Locomotor activity (Mus musculus [6]): 13% | ED50 (Mus musculus [7]): 6.2 mg/kg | TD50 [8]: 88 mg/kg | PI [9]: 14.2

Cc1nnc(NNC(=O)Nc2ccccc2)cc1Cc1ccccc1
percent protection (Mus musculus [10]): 0%

Cc1nn2c(N)nnc2cc1Cc1c(Cl)cccc1Cl
ED50 (Mus musculus [11]): 14 mg/kg | ED50 (Mus musculus [2]): 76 mg/kg | ED50 (Mus musculus [3]): 93 mg/kg | ED50 (Mus musculus [4]): 34.5 mg/kg | ED50 (Mus musculus [5]): 76 mg/kg | Locomotor activity (Mus musculus [6]): 16% | ED50 (Mus musculus [7]): 9.2 mg/kg | TD50 [8]: 410 mg/kg | PI [9]: 44.5

Cc1nn2c(N)nnc2cc1Cc1ccc(F)cc1
Locomotor activity (Mus musculus [12]): -15% | ED50 (Mus musculus [7]): 43 mg/kg

Cc1nn2c(-c3ccccc3)nnc2cc1Cc1ccccc1
Locomotor activity (Mus musculus [6]): 2% | ED50 (Mus musculus [7]): 108 mg/kg

Cc1nn2cnnc2cc1Cc1ccccc1
ED50 (Mus musculus [11]): 25 mg/kg | ED50 (Mus musculus [3]): 63 mg/kg | ED50 (Mus musculus [4]): 85 mg/kg | percent protection (Mus musculus [13]): 0% | Locomotor activity (Mus musculus [6]): 8% | ED50 (Mus musculus [7]): 9.5 mg/kg | TD50 [8]: 170 mg/kg | PI [9]: 17.9 | pct protection (Mus musculus [14]): 20%

CCCC(CCC)C(=O)[O-].[Na+] [VALPROATE SODIUM]
percent protection (Mus musculus [11]): 0% | percent protection (Mus musculus [15]): 0% | ED50 (Mus musculus [13]): 10 mg/kg | Locomotor activity (Mus musculus [12]): -5% | ED50 (Mus musculus [7]): 112 mg/kg | TD50 [8]: 208 mg/kg | PI [9]: 1.9 | pct protection (Mus musculus [14]): 20%

Cc1nn2c(NC(=O)c3ccccc3)nnc2cc1Cc1ccccc1
Locomotor activity (Mus musculus [6]): 7% | ED50 (Mus musculus [7]): 35 mg/kg

Cc1nnc(NC(N)=O)cc1Cc1ccccc1
ED50 (Mus musculus [11]): 12.5 mg/kg | ED50 (Mus musculus [3]): 111 mg/kg | ED50 (Mus musculus [4]): 28 mg/kg | ED50 (Mus musculus [13]): 10 mg/kg | Locomotor activity (Mus musculus [12]): -5% | ED50 (Mus musculus [7]): 10.2 mg/kg | TD50 [8]: 140 mg/kg | PI [9]: 13.7 | pct protection (Mus musculus [14]): 20%

CN1C(=O)CN=C(c2ccccc2)c2cc(Cl)ccc21 [DIAZEPAM]
ED50 (Mus musculus [16]): 30 mg/kg | ED50 (Mus musculus [2]): 0.5 mg/kg | ED50 (Mus musculus [4]): 1.1 mg/kg | ED50 (Mus musculus [5]): 2.3 mg/kg | ED50 (Mus musculus [17]): 0.39 mg/kg | ED50 (Mus musculus [7]): 4 mg/kg | TD50 [8]: 2.8 mg/kg | PI [9]: 0.7

Cc1nnc(NNC(=O)c2ccccc2)cc1Cc1ccccc1
% protection at 100 mg/kg (Mus musculus [10]): 17% | Locomotor activity (Mus musculus [12]): -62%

Cc1nnc(NNC(=O)N(c2ccccc2)c2ccccc2)cc1Cc1ccccc1
% protection at 100 mg/kg (Mus musculus [10]): 15% | Locomotor activity (Mus musculus [6]): 9%

CCC1(c2ccccc2)C(=O)NC(=O)NC1=O [PHENOBARBITAL]
ED50 (Mus musculus [18]): 30 mg/kg | ED50 (Mus musculus [2]): 15 mg/kg | percent protection (Mus musculus [15]): 0% | ED50 (Mus musculus [5]): 17 mg/kg | ED50 (Mus musculus [17]): 20 mg/kg | Locomotor activity (Mus musculus [6]): 33% | ED50 (Mus musculus [7]): 4.6 mg/kg | TD50 [8]: 33 mg/kg | PI [9]: 7.2

Cc1nn2c(C)nnc2cc1Cc1ccccc1
Locomotor activity (Mus musculus [6]): 47% | ED50 (Mus musculus [7]): 26 mg/kg

O=C1NC(=O)C(c2ccccc2)(c2ccccc2)N1 [PHENYTOIN]
percent protection (Mus musculus [11]): 0% | percent protection (Mus musculus [19]): 0% | ED50 (Mus musculus [13]): 10 mg/kg | percent protection (Mus musculus [20]): 0% | Locomotor activity (Mus musculus [12]): -16% | ED50 (Mus musculus [7]): 4 mg/kg | TD50 [8]: 30.5 mg/kg | PI [9]: 7.6 | percent protection (Mus musculus [14]): 0%

Cc1ccc(Cc2cc3nnc(N)n3nc2C)cc1
Locomotor activity (Mus musculus [12]): -8% | ED50 (Mus musculus [7]): 22.5 mg/kg

Cc1nnc(NNC(=O)C(C)C)cc1Cc1ccccc1
percent protection (Mus musculus [10]): 0% | Locomotor activity (Mus musculus [12]): -67%

NC(=O)N1c2ccccc2C=Cc2ccccc21 [CARBAMAZEPINE]
ED50 (Mus musculus [11]): 20 mg/kg | ED50 (Mus musculus [2]): 17.5 mg/kg | ED50 (Mus musculus [21]): 10 mg/kg | percent protection (Mus musculus [22]): 0% | ED50 (Mus musculus [4]): 8.5 mg/kg | Locomotor activity (Mus musculus [6]): 7% | ED50 (Mus musculus [7]): 5.5 mg/kg | TD50 [8]: 40 mg/kg | PI [9]: 7.3

Cc1nnc(NNC(=O)C(C)C)cc1Cc1ccccc1Cl
% protection at 100 mg/kg (Mus musculus [10]): 17% | Locomotor activity (Mus musculus [12]): -57%

Cc1nn2cc(-c3ccccc3)nc2cc1Cc1ccccc1
Locomotor activity (Mus musculus [6]): 12% | ED50 (Mus musculus [7]): 105 mg/kg

Cc1nn2c(N)nnc2cc1Cc1ccccc1
ED50 (Mus musculus [11]): 14 mg/kg | ED50 (Mus musculus [3]): 94 mg/kg | ED50 (Mus musculus [4]): 35 mg/kg | ED50 (Mus musculus [13]): 20 mg/kg | Locomotor activity (Mus musculus [6]): 11% | ED50 (Mus musculus [7]): 22 mg/kg | TD50 [8]: > 800 mg/kg | PI [9]: 36.4 | pct protection (Mus musculus [14]): 20%

Cc1nn2c(C)nnc2cc1Cc1ccccc1Cl
Locomotor activity (Mus musculus [12]): -1% | ED50 (Mus musculus [7]): 30.5 mg/kg

Cc1nnc(NNC(=O)Nc2ccccc2)cc1Cc1ccccc1Cl
% protection at 100 mg/kg (Mus musculus [10]): 33% | Locomotor activity (Mus musculus [12]): -3%

Cc1nn2c(N)nnc2cc1Cc1ccccc1Cl
Locomotor activity (Mus musculus [12]): -7% | ED50 (Mus musculus [7]): 17.4 mg/kg

Cc1nn2cnnc2cc1Cc1ccccc1Cl
Locomotor activity (Mus musculus [6]): 5% | ED50 (Mus musculus [7]): 6 mg/kg
